Measurements reported in ChEMBL document CHEMBL4665866, “Generation, optimization and characterization of novel anti-prion compounds” (Bioorg Med Chem, 2020).

Test system: not listed separately
Experiment: Anti-prion activity against 22L prion protein in mouse N2a cells by Western blotting analysis
Assay type: cell-based
With OC1(C#Cc2ccccc2)CCCCC1NCc1ccccc1 (racemic) the IC50 was 8.25 µM.

Test system: N2a
Experiment: Anti-prion activity against Scrapie prion protein in mouse N2a-FK cells assessed as residual activity at 10 uM after 48 hrs by immunoblotting analysis relative to control
Assay type: cell-based
Outline: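 FK-1-infected N2a cells were seeded overnight at 37 °C, then exposed to 10 µM compound for 48 h. Lysates were treated with 20 μg/mL proteinase K at 37 °C for 30 min, then 15% SDS-PAGE and western blot for PrP^Sc. PrP^Sc ratio is % of solvent-treated control (100%), Tukey-Kramer comparison, mean ± SD.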
Compound Cc1cccc(C#C[C@]2(O)CCCC[C@@H]2NCc2ccccc2)c1 has an Activity of 93.7%.
Cc1cccc(CN[C@H]2CCCC[C@@]2(O)C#Cc2ccccc2)c1 gave an Activity of 84.8%.
With O=C1O[C@@]2(C#Cc3ccccc3)CCCC[C@@H]2N1Cc1ccccc1 the Activity was 68.4%.
OC(C#Cc1ccccc1)CNCc1ccccc1 (centres undefined) gave an Activity of 120%.
For O[C@@]1(/C=C/c2ccccc2)CCCC[C@@H]1NCc1ccccc1, the Activity was 81.6%.
With O[C@@]1(C#Cc2ccccc2)CCCC[C@@H]1NCc1ccccc1 the Activity was 100%.
Work on C(#C[C@@]12CCCC[C@@H]1N2Cc1ccccc1)c1ccccc1 (mixture of isomers) yielded an Activity of 96.7%.
Compound O[C@@]1(C#Cc2ccccc2)CCCC[C@@H]1NCc1ccccc1F (mixture of isomers) has an Activity of 68.6%.
With O[C@@]1(C#Cc2ccc(F)cc2)CCCC[C@@H]1NCC1CCCCC1 (racemic) the Activity was 35.5%.
Work on OC1(C#Cc2ccccc2)CCCCC1NCc1ccccc1 (racemic) yielded an Activity of 85.8%.
Compound O[C@@]1(C#Cc2ccccc2)CCCC[C@@H]1NCC1CCCCC1 (racemic) has an Activity of 32.7%.
CC(C)(C)OC(=O)N1CC[C@@](O)(C#Cc2ccccc2)[C@@H](NCc2ccccc2)C1 (racemic) gave an Activity of 108%.
Work on CCOC(=O)CN(Cc1ccccc1)[C@H]1CCCC[C@@]1(O)C#Cc1ccccc1 (racemic) yielded an Activity of 76.1%.
In the case of COC(=O)c1ccc(C#C[C@]2(O)CCCC[C@@H]2NCc2ccccc2)cc1 (racemic), the Activity is reported as 84.8%.
For COC(=O)c1cccc(C#C[C@]2(O)CCCC[C@@H]2NCc2ccccc2)c1 (racemic), the Activity was 83.7%.
Work on COC(=O)c1ccccc1C#C[C@]1(O)CCCC[C@@H]1NCc1ccccc1 (racemic) yielded an Activity of 103%.
COc1ccc(C#C[C@]2(O)CCCC[C@@H]2NCc2ccccc2)cc1 (racemic) showed an Activity of 75.7%.
Compound COc1ccc(CN[C@H]2CCCC[C@@]2(O)C#Cc2ccccc2)cc1 (racemic) has an Activity of 83.3%.
Work on Cc1ccc(C#C[C@]2(O)CCCC[C@@H]2NCC2CCCCC2)cc1 (racemic) yielded an Activity of 75.2%.
Cc1ccc(CN[C@H]2CCCC[C@@]2(O)C#Cc2ccccc2)cc1 (racemic) showed an Activity of 75.5%.
N[C@H]1CCCC[C@@]1(O)CCc1ccccc1 (racemic) showed an Activity of 88%.
Work on O=C(N[C@H]1CCCC[C@@]1(O)CCc1ccccc1)c1ccccc1 (racemic) yielded an Activity of 126%.
O=S(=O)(N[C@H]1CCCC[C@@]1(O)CCc1ccccc1)c1ccccc1 (racemic) showed an Activity of 112%.
For OC1(CN[C@H]2CCCC[C@@]2(O)C#Cc2ccccc2)CCCCC1 (racemic), the Activity was 77.5%.
O[C@@]1(C#Cc2ccc(Cl)cc2)CCCC[C@@H]1NCc1ccccc1 (racemic) showed an Activity of 77.5%.
For O[C@@]1(C#Cc2ccc(F)cc2)CCCC[C@@H]1NCc1ccccc1 (racemic), the Activity was 95.1%.
In the case of O[C@@]1(C#Cc2cccc(F)c2)CCCC[C@@H]1NCc1ccccc1 (racemic), the Activity is reported as 74.5%.
For O[C@@]1(C#Cc2ccccc2)CCCCC[C@@H]1NCc1ccccc1 (racemic), the Activity was 75.7%.
Compound O[C@@]1(C#Cc2ccccc2)CCCC[C@@H]1N1CC[C@@H]2CCCC[C@H]2C1 (racemic) has an Activity of 66.7%.
O[C@@]1(C#Cc2ccccc2)CCCC[C@@H]1N1CCc2ccccc2C1 (racemic) showed an Activity of 86%.
Compound O[C@@]1(C#Cc2ccccc2)CCCC[C@@H]1NCC1CCCC1 (racemic) has an Activity of 54.8%.
Compound O[C@@]1(C#Cc2ccccc2)CCCC[C@@H]1NCc1ccc(F)cc1 (racemic) has an Activity of 58.8%.
Work on O[C@@]1(C#Cc2ccccc2)CCCC[C@@H]1NCc1cccc(F)c1 (racemic) yielded an Activity of 61.2%.
Compound O[C@@]1(C#Cc2ccccc2)CCCC[C@@H]1NCc1ccccc1Cl (racemic) has an Activity of 96.1%.
In the case of O[C@@]1(C#Cc2ccccc2)CCCC[C@@H]1NCc1ccccn1 (racemic), the Activity is reported as 116%.
For O[C@@]1(C#Cc2ccccc2)CCCC[C@@H]1NCc1cccnc1 (racemic), the Activity was 63.4%.
In the case of O[C@@]1(C#Cc2ccccc2)CCCC[C@@H]1NCc1ccco1 (racemic), the Activity is reported as 103%.
Work on O[C@@]1(C#Cc2ccccc2)CCCC[C@@H]1NCc1ccncc1 (racemic) yielded an Activity of 102%.
For O[C@@]1(C#Cc2ccccc2)CCOC[C@@H]1NCc1ccccc1 (racemic), the Activity was 85.2%.
Work on O[C@@]1(C#Cc2ccccc2F)CCCC[C@@H]1NCc1ccccc1 (racemic) yielded an Activity of 80.7%.

Test system: not listed separately
Experiment: Anti-prion activity against Scrapie prion protein in mouse N2a-FK cells after 48 hrs by immunoblotting analysis
Assay type: cell-based
Outline: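 N2a cells persistently infected with FK-1 prion strain, seeded overnight at 37 °C, then exposed to compound at 1, 5 and 10 µM for 48 h. Lysates digested with 20 μg/mL proteinase K at 37 °C for 30 min, run on 15% SDS-PAGE, and western blotted. PrP^Sc band intensity was plotted against concentration and fitted to a Boltzmann sigmoid for IC50. Mean ± SD from at least three experiments.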
O[C@@]1(C#Cc2ccc(F)cc2)CCCC[C@@H]1NCC1CCCCC1 (racemic) gave an IC50 of 5.6 µM.
O[C@@]1(C#Cc2ccccc2)CCCC[C@@H]1NCC1CCCCC1 (racemic) showed an IC50 of 4.7 µM.

Test system: not listed separately
Experiment: Anti-prion activity against RML prion protein in mouse N2a cells by Western blotting analysis
Assay type: cell-based
Work on OC1(C#Cc2ccccc2)CCCCC1NCc1ccccc1 (racemic) yielded an IC50 of 3.21 µM.
